Laboratory results from ChEMBL document CHEMBL3745642, “Structure-Activity Relationships of Novel Tryptamine-Based Inhibitors of Bacterial Transglycosylase” (J Med Chem, 2015).
The source made the active and inactive calls. No cut-off for these calls is given here.

Key:
Staphylococcus aureus [1] = experiment: Antibacterial activity against Staphylococcus aureus ATCC 25923 assessed as no visual turbidity by broth microdilution method; type: functional
Outline: (§1)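 Mueller-Hinton broth microdilution per EUCAST/CLSI, 200 µL final volume. Compounds taken from 10 mg/mL DMSO stocks and diluted 20-fold in broth just before use. Inoculum was colonies from overnight plates, adjusted to 0.5 McFarland (about 1.10^8 CFU/mL) in 0.085% NaCl, then diluted 100-fold in broth. MIC was the lowest dilution with no visible turbidity.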

Enterococcus faecium = experiment: Antibacterial activity against Enterococcus faecium ATCC 19434 assessed as no visual turbidity by broth microdilution method; type: functional
Outline: (§2)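 Broth microdilution in Mueller-Hinton broth following the EUCAST/CLSI procedure. Compounds were made as 10 mg/mL DMSO stocks, diluted 20-fold in broth just before use. Inoculum: colonies suspended to 0.5 McFarland (~1×10^8 CFU/mL) in 0.085% NaCl, then diluted 100-fold in broth. MIC is the lowest dilution with no visible turbidity.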

Staphylococcus aureus [2] = experiment: Antibacterial activity against methicillin-resistant Staphylococcus aureus ATCC 43300 assessed as no visual turbidity by broth microdilution method; type: functional; outline: as §1
[3] = Inhibition of transglycosylase activity of Escherichia coli PBP1b incubated for 30 mins by continous fluorescence assay
Escherichia coli [4] = experiment: Antibacterial activity against Escherichia coli ATCC 8739 assessed as no visual turbidity by broth microdilution method; type: functional; outline: as §2
Escherichia coli [5] = experiment: Inhibition of transglycosylase activity of Escherichia coli PBP1b assessed as remaining activity at 500 uM incubated for 30 mins by continous fluorescence assay
Outline: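 Continuous fluorescence TG assay at 30 °C with purified E. coli PBP1b (100 nM) and dansyl-lipid II (10 µM) plus 1 U muramidase (Cellosyl). Fluorescence (ex 355/em 536 nm) read for 30 min. Relative activity measured with compound at 500 µM.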

HEK293 = experiment: Cytotoxicity against HEK293 cells assessed as reduction in cell viability at 8 ug/ml after 24 hrs by MTS assay; type: cell-based; conditions: human, hek293, 24 h
Outline: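 HEK293 cells grown in DMEM with 10% FBS, 2 mM glutamine and penicillin/streptomycin at 37 °C, 5% CO2. Cells seeded at 2×10^4 per well and allowed to adhere 24 h. Compound added at 8 µg/mL final from an 8 mg/mL DMSO stock, with vehicle controls, in triplicate for 24 h. Metabolic activity read by MTS (CellTiter 96 AQueous One).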

[6] = Inhibition of Enterococcus hirae PBP2 transglycosylase activity after 30 mins by continous fluorescence assay
[7] = target: T1, Penicillin-binding protein 2 (Staphylococcus aureus, UniProt Q53729); experiment: Inhibition of Staphylococcus aureus PBP2 transglycosylase activity after 30 mins by continous fluorescence assay
T1 sequence (Q53729 whole entry): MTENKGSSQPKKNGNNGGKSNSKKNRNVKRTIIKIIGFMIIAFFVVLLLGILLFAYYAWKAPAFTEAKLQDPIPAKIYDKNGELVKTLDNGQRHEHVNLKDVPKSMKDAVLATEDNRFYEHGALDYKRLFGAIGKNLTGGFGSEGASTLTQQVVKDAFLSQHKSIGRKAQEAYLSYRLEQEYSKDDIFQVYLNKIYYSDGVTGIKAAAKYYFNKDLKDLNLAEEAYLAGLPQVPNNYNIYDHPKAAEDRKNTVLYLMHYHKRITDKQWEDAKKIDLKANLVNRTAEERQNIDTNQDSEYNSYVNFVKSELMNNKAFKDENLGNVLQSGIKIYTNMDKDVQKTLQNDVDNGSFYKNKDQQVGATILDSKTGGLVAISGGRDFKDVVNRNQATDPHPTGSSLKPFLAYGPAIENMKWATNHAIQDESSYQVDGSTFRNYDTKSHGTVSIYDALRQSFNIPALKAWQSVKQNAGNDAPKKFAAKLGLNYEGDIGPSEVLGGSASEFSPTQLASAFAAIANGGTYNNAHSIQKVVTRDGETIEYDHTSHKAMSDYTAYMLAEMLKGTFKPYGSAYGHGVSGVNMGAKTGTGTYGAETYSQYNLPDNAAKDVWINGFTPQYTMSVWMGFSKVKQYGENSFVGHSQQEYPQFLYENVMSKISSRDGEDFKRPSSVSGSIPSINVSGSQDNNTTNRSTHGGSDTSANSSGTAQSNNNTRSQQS

[8] = Inhibition of Thermotoga maritima PBP1A transglycosylase activity after 30 mins by continous fluorescence assay
[9] = Inhibition of Staphylococcus aureus mtgA after 30 mins by continous fluorescence assay
[10] = Binding affinity to lipid2 in carboxyfluorescein loaded DOPC large unilamellar vesicle assessed as inhibition of nisin-induced carboxyfluorescein leakage at 1.5 uM preincubated for 2 mins followed by nisin addition measured after 50 secs
Outline: (§3)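 DOPC LUVs (200-nm extrusion) containing 0.1 mol% lipid II and loaded with 50 mM CF, used at 20 µM lipid in 10 mM Tris, 150 mM NaCl, pH 7.5. Compound (from 1 mM DMSO stock) preincubated 2 min, then 20 nM nisin added. Leakage read at ex 492/em 516 nm and normalized to Triton X-100 total release. Residual nisin activity at 50 s is expressed relative to a no-compound control; run in triplicate.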

[11] = Binding affinity to lipid2 in carboxyfluorescein loaded DOPC large unilamellar vesicle assessed as inhibition of nisin-induced carboxyfluorescein leakage at 3 uM preincubated for 2 mins followed by nisin addition measured after 50 secs; outline: as §3

Structure (SMILES): COc1cccc(Cn2cc(CCNC(=N)N)c3ccccc32)c1
- MIC (Staphylococcus aureus [1]; read-out: MIC): 73 µM
- MIC (Enterococcus faecium): 293 µM
- MIC (Staphylococcus aureus [2]): 146 µM
- IC50 [3]: > 250 µM
- MIC (Escherichia coli [4]): 73 µM
- Activity (Escherichia coli [5]): 55%

Structure (SMILES): CSc1ccc2c(c1)c(CCN)c(C)n2Cc1ccc(Cl)c(Cl)c1 [listing 1 of 3 here]
- Activity (HEK293): Toxic
- IC50 [6]: 33 µM
- MIC (Staphylococcus aureus [1]): 16 µg/mL
- MIC (Enterococcus faecium): 76 µM
- MIC (Staphylococcus aureus [2]): 9.6 µM
- IC50 [7]: 20.7 µM
- IC50 [3]: 29 µM
- IC50 [8]: 56 µM
- MIC (Escherichia coli [4]): 616 µM
- IC50 [9]: 27 µM

Structure (SMILES): COc1ccc2c(c1)c(CCN)c(C)n2Cc1ccc(C#N)cc1
- Activity (Escherichia coli [5]): 118%

Structure (SMILES): N#Cc1cccc(Cn2cc(CCN)c3ccccc32)c1
- Activity (Escherichia coli [5]): 94%

Structure (SMILES): Cl.N=C(N)NCCc1cn(Cc2ccc(F)c(F)c2)c2ccccc12
- Activity (HEK293): Non-toxic
- MIC (Staphylococcus aureus [1]; read-out: MIC): 44 µM
- MIC (Enterococcus faecium): 88 µM
- MIC (Staphylococcus aureus [2]): 88 µM
- IC50 [3]: 97 µM
- MIC (Escherichia coli [4]): 44 µM
- Activity (Escherichia coli [5]): 10%

Structure (SMILES): CSc1ccc2c(c1)c(CCN)c(C)n2Cc1ccc(Cl)c(Cl)c1 [listing 2 of 3 here]
- IC50 [3]: 21 µM

Structure (SMILES): NCCc1cn(Cc2ccc(F)cc2)c2ccccc12
- Activity (Escherichia coli [5]): 97%

Structure (SMILES): COc1ccc2c(c1)c(CCN)cn2Cc1ccc(F)c(F)c1
- Activity (Escherichia coli [5]): 88%

Structure (SMILES): CSc1ccc2c(c1)c(CCN)c(C)n2Cc1ccccc1
- MIC (Staphylococcus aureus [1]; read-out: MIC): 92 µM
- MIC (Enterococcus faecium): 92 µM
- MIC (Staphylococcus aureus [2]): 184 µM
- IC50 [3]: > 250 µM
- MIC (Escherichia coli [4]): 369 µM
- Activity (Escherichia coli [5]): 31%

Structure (SMILES): COc1ccccc1Cn1cc(CCNC(=N)N)c2ccccc21
- MIC (Staphylococcus aureus [1]; read-out: MIC): 89 µM
- MIC (Enterococcus faecium): 44 µM
- MIC (Staphylococcus aureus [2]): 89 µM
- IC50 [3]: > 250 µM
- MIC (Escherichia coli [4]): > 356 µM
- Activity (Escherichia coli [5]): 29%

Structure (SMILES): Cl.N=C(N)NCCc1cn(Cc2ccc(Cl)c(Cl)c2)c2ccccc12
- Activity (HEK293): Non-toxic
- MIC (Staphylococcus aureus [1]; read-out: MIC): 20 µM
- MIC (Enterococcus faecium): 10 µM
- MIC (Staphylococcus aureus [2]): 20 µM
- IC50 [3]: 51 µM
- MIC (Escherichia coli [4]): 40 µM
- Activity (Escherichia coli [5]): 1%

Structure (SMILES): Cl.NCCc1cn(Cc2ccc(Cl)c(Cl)c2)c2ccccc12
- Activity (HEK293): Toxic
- MIC (Staphylococcus aureus [1]; read-out: MIC): 45 µM
- MIC (Enterococcus faecium): 11 µM
- MIC (Staphylococcus aureus [2]): 45 µM
- IC50 [3]: 103 µM
- MIC (Escherichia coli [4]): 45 µM
- Activity (Escherichia coli [5]): 15%

Structure (SMILES): N=C(N)NCCc1cn(Cc2ccc(F)cc2)c2ccccc12
- MIC (Staphylococcus aureus [1]; read-out: MIC): 92 µM
- MIC (Enterococcus faecium): 184 µM
- MIC (Staphylococcus aureus [2]): 369 µM
- IC50 [3]: > 250 µM
- MIC (Escherichia coli [4]): 184 µM
- Activity (Escherichia coli [5]): 42%

Structure (SMILES): NCCc1cn(Cc2cccc(Cl)c2)c2ccccc12
- MIC (Staphylococcus aureus [1]; read-out: MIC): 100 µM
- MIC (Enterococcus faecium): 100 µM
- MIC (Staphylococcus aureus [2]): 100 µM
- IC50 [3]: > 250 µM
- MIC (Escherichia coli [4]): 100 µM
- Activity (Escherichia coli [5]): 54%

Structure (SMILES): CSc1ccc2c(c1)c(CCN)c(C)n2Cc1ccc(Cl)c(Cl)c1 [listing 3 of 3 here]
- Activity (Escherichia coli [5]): 1%

Structure (SMILES): COc1ccc(Cn2cc(CCNC(=N)N)c3ccccc32)cc1
- Activity (Escherichia coli [5]): 67%

Structure (SMILES): COc1ccc2c(c1)c(CCNC(=N)N)cn2Cc1ccc(F)c(F)c1
- MIC (Staphylococcus aureus [1]; read-out: MIC): 81 µM
- MIC (Enterococcus faecium): 324 µM
- MIC (Staphylococcus aureus [2]): 162 µM
- IC50 [3]: > 250 µM
- MIC (Escherichia coli [4]): 81 µM
- Activity (Escherichia coli [5]): 28%

Structure (SMILES): COc1ccccc1Cn1cc(CCN)c2ccccc21
- Activity (Escherichia coli [5]): 96%

Structure (SMILES): COc1ccc(Cn2cc(CCN)c3ccccc32)cc1
- Activity (Escherichia coli [5]): 80%

Structure (SMILES): COc1ccc2c(c1)c(CCN)cn2Cc1ccc(Cl)c(Cl)c1.Cl
- Activity (HEK293): Toxic
- MIC (Staphylococcus aureus [1]; read-out: MIC): 83 µM
- MIC (Enterococcus faecium): 83 µM
- MIC (Staphylococcus aureus [2]): 83 µM
- IC50 [3]: 193 µM
- MIC (Escherichia coli [4]): 166 µM
- Activity (Escherichia coli [5]): 24%

Structure (SMILES): COc1ccc2c(c1)c(CCN)c(C)n2Cc1ccc(Cl)c(Cl)c1.Cl
- Activity (HEK293): Toxic
- MIC (Staphylococcus aureus [1]; read-out: MIC): 20 µM
- MIC (Enterococcus faecium): 20 µM
- MIC (Staphylococcus aureus [2]): 40 µM
- IC50 [3]: 104 µM
- MIC (Escherichia coli [4]): 20 µM
- Activity (Escherichia coli [5]): 5%

Structure (SMILES): N=C(N)NCCc1cn(Cc2ccccc2)c2ccccc12
- Activity (Escherichia coli [5]): 73%

Structure (SMILES): NCCc1cn(Cc2ccccc2)c2ccccc12
- Activity (Escherichia coli [5]): 93%

Structure (SMILES): N#Cc1cccc(Cn2cc(CCNC(=N)N)c3ccccc32)c1
- Activity (Escherichia coli [5]): 79%

Structure (SMILES): COc1ccc2c(c1)c(CCN)c(C)n2Cc1ccccc1
- Activity (Escherichia coli [5]): 75%

Structure (SMILES): COc1cccc(Cn2cc(CCN)c3ccccc32)c1
- Activity (Escherichia coli [5]): 86%

Structure (SMILES): COc1ccc2c(c1)c(CCNC(=N)N)cn2Cc1ccc(Cl)c(Cl)c1.Cl
- Activity (HEK293): Non-toxic
- Activity [10]: Active
- MIC (Staphylococcus aureus [1]; read-out: MIC): 19 µM
- MIC (Enterococcus faecium): 19 µM
- MIC (Staphylococcus aureus [2]): 19 µM
- IC50 [3]: 50 µM
- MIC (Escherichia coli [4]): 37 µM
- Activity (Escherichia coli [5]): 9%

Structure (SMILES): COc1ccc2c(c1)c(CCN)cn2Cc1ccc(C#N)cc1
- Activity (Escherichia coli [5]): 105%

Structure (SMILES): N=C(N)NCCc1cn(Cc2cccc(Cl)c2)c2ccccc12
- MIC (Staphylococcus aureus [1]; read-out: MIC): 145 µM
- MIC (Enterococcus faecium): 73 µM
- MIC (Staphylococcus aureus [2]): 145 µM
- IC50 [3]: 166 µM
- MIC (Escherichia coli [4]): 145 µM
- Activity (Escherichia coli [5]): 15%

Structure (SMILES): NCCc1cn(Cc2ccc(F)c(F)c2)c2ccccc12
- MIC (Staphylococcus aureus [1]; read-out: MIC): 198 µM
- MIC (Enterococcus faecium): 198 µM
- MIC (Staphylococcus aureus [2]): 397 µM
- IC50 [3]: > 250 µM
- MIC (Escherichia coli [4]): 198 µM
- Activity (Escherichia coli [5]): 62%

Structure (SMILES): COc1ccc2c(c1)c(CCNC(=N)N)c(C)n2Cc1ccc(Cl)c(Cl)c1.Cl
- Activity (HEK293): Non-toxic
- Activity [10]: Active
- MIC (Staphylococcus aureus [1]; read-out: MIC): 9.1 µM
- MIC (Enterococcus faecium): 9.1 µM
- MIC (Staphylococcus aureus [2]): 9.1 µM
- IC50 [3]: 39 µM
- MIC (Escherichia coli [4]): 72 µM
- inhibition [11]: > 90%
- Activity (Escherichia coli [5]): 4%

Structure (SMILES): COc1ccc2c(c1)c(CCN)c(C)n2Cc1ccc(F)c(F)c1
- MIC (Staphylococcus aureus [1]; read-out: MIC): 174 µM
- MIC (Enterococcus faecium): 174 µM
- MIC (Staphylococcus aureus [2]): 174 µM
- IC50 [3]: > 250 µM
- MIC (Escherichia coli [4]): 174 µM
- Activity (Escherichia coli [5]): 28%
